Assay results as given in PMC8992017 (Journal of medicinal chemistry, 2019).
“Also recorded” adds a separate entry of the source.

Columns and labels:
[1] = test system: ISRE; test: ISRE activity in ISRE-bla THP-1 reporter cells; format: cell-based; conditions: compound 5 μM + IFN-α, compared with compound 1
Procedure, shortened: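 ISRE-bla THP-1 cells at 5×10^4/well in RPMI with 10% dialyzed FBS, 0.1 mM non-essential amino acids, 1 mM pyruvate and pen/strep. Test compound (1 mM DMSO stock) was diluted in IFN-α medium, giving final 5 μM compound ([…]) and final 100 U/mL IFN-α. Incubation 16 h, then CCF4-AM FRET substrate 3 h at RT in the dark. Excitation 405 nm; background-subtracted 465/535 nm emission ratio. Two-point normalized: reference sulfonamide + IFN-α = 200%, IFN-α alone = 100%; mean ± SEM.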

[2] = test system: NF-κB; test: NF-κB activation in THP1-Blue NF-κB reporter cells; format: cell-based; conditions: compound 5 μM + LPS, compared with compound 1
Procedure, shortened: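 THP1-Blue NF-κB cells at 10^5/well in RPMI with 10% FBS, pen/strep and Normocin. Test compound (1 mM DMSO stock) was diluted into LPS medium, giving final 5 μM compound ([…]), with LPS co-added. After 20 h, supernatant SEAP was measured colorimetrically with QuantiBlue at 630 nm. Two-point normalized: reference sulfonamide + LPS = 200%, LPS alone = 100%; mean ± SEM.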

Molecule | ISRE activity (in words) [1] | NF-κB activity (in words) [2]
3-Bromo-N-(4-chloro-2,5-dimethoxyphenyl)-4-ethoxybenzenesulfonamide [Compound 25] | inactive | inactive
CCOc1ccc(S(=O)(=O)Nc2ccc(Cl)c(OC)c2)cc1 [Compound 4, N-(4-chloro-3-methoxyphenyl)-4-ethoxybenzenesulfonamide] | complete loss of activity | complete loss of activity
CCOc1ccc(S(=O)(=O)Nc2ccc(Cl)cc2OC)cc1 [Compound 5, N-(4-chloro-2-methoxyphenyl)-4-ethoxybenzenesulfonamide] | complete loss of activity | complete loss of activity
CCOc1ccc(S(=O)(=O)Nc2cc(OC)ccc2OC)cc1 [Compound 6, N-(2,5-dimethoxyphenyl)-4-ethoxybenzenesulfonamide] | retained activity | retained activity
CCOc1ccc(S(=O)(=O)Nc2cc(OC)c(Br)cc2OC)cc1 [Compound 7, N-(4-bromo-2,5-dimethoxyphenyl)-4-ethoxybenzenesulfonamide] | retained activity; also recorded: slightly skewed ISRE activity | retained activity
CCOc1ccc(S(=O)(=O)Nc2cc(OC)c(Cl)c(OC)c2)cc1 [Compound 8, N-(4-chloro-3,5-dimethoxyphenyl)-4-ethoxybenzenesulfonamide] | complete loss of activity; also recorded: slightly skewed ISRE activity | complete loss of activity
CCOc1ccc(S(=O)(=O)Nc2cc(OC)c([N+](=O)[O-])cc2OC)cc1 [Compound 9, N-(2,5-dimethoxy-4-nitrophenyl)-4-ethoxybenzenesulfonamide] | inactive | –
CCOc1ccc(S(=O)(=O)Nc2cc(OC)c(N)cc2OC)cc1 [Compound 10, N-(4-amino-2,5-dimethoxyphenyl)-4-ethoxybenzenesulfonamide] | inactive | –
COc1cc(NS(=O)(=O)c2ccc(O)cc2)c(OC)cc1Cl [Compound 11, N-(4-chloro-2,5-dimethoxyphenyl)-4-hydroxybenzenesulfonamide] | not tolerated | not tolerated
COc1ccc(S(=O)(=O)Nc2cc(OC)c(Cl)cc2OC)cc1 [Compound 12, N-(4-chloro-2,5-dimethoxyphenyl)-4-methoxybenzenesulfonamide] | tolerated | tolerated
CCCOc1ccc(S(=O)(=O)Nc2cc(OC)c(Cl)cc2OC)cc1 [Compound 13, N-(4-chloro-2,5-dimethoxyphenyl)-4-propoxybenzenesulfonamide] | weakly active | weakly active
CCCCOc1ccc(S(=O)(=O)Nc2cc(OC)c(Cl)cc2OC)cc1 [Compound 14, 4-Butoxy-N-(4-chloro-2,5-dimethoxyphenyl)benzenesulfonamide] | gradual loss of activity | gradual loss of activity
C#CCOc1ccc(S(=O)(=O)Nc2cc(OC)c(Cl)cc2OC)cc1 [Compound 15, N-(4-chloro-2,5-dimethoxyphenyl)-4-(prop-2-yn-1-yloxy)benzenesulfonamide] | inactive | inactive
CCCc1ccc(S(=O)(=O)Nc2cc(OC)c(Cl)cc2OC)cc1 [Compound 16, N-(4-chloro-2,5-dimethoxyphenyl)-4-propylbenzenesulfonamide] | loss of activity | loss of activity
COc1cc(NS(=O)(=O)c2ccc([N+](=O)[O-])cc2)c(OC)cc1Cl [Compound 17, N-(4-chloro-2,5-dimethoxyphenyl)-4-nitrobenzenesulfonamide] | either weakly active or completely inactive | either weakly active or completely inactive
COc1cc(NS(=O)(=O)c2ccc(N)cc2)c(OC)cc1Cl [Compound 18, 4-Amino-N-(4-chloro-2,5-dimethoxyphenyl)benzenesulfonamide] | either weakly active or completely inactive | either weakly active or completely inactive
COc1cc(NS(=O)(=O)c2ccc(C#N)cc2)c(OC)cc1Cl [Compound 19, N-(4-chloro-2,5-dimethoxyphenyl)-4-cyanobenzenesulfonamide] | either weakly active or completely inactive | either weakly active or completely inactive

Molecule | ISRE activity (in words) [1] | NF-κB activity (in words) [2]
COc1cc(NS(=O)(=O)c2ccc(CNC(=O)OC(C)(C)C)cc2)c(OC)cc1Cl [Compound 20, tert-butyl (4-(N-(4-chloro-2,5-dimethoxyphenyl)sulfamoyl)benzyl)carbamate] | either weakly active or completely inactive | either weakly active or completely inactive
COc1cc(NS(=O)(=O)c2ccc(CN)cc2)c(OC)cc1Cl [Compound 21, 4-(aminomethyl)-N-(4-chloro-2,5-dimethoxyphenyl)benzenesulfonamide] | either weakly active or completely inactive | either weakly active or completely inactive
COc1cc(NS(=O)(=O)c2ccc(Oc3ccccc3)cc2)c(OC)cc1Cl [Compound 22, N-(4-chloro-2,5-dimethoxyphenyl)-4-phenoxybenzenesulfonamide] | inactive | –
COc1cccc(S(=O)(=O)Nc2cc(OC)c(Cl)cc2OC)c1 [Compound 23, N-(4-chloro-2,5-dimethoxyphenyl)-3-methoxybenzenesulfonamide] | none of these molecules was active | none of these molecules was active
COc1cc(NS(=O)(=O)c2ccccc2OC)c(OC)cc1Cl [Compound 24, N-(4-chloro-2,5-dimethoxyphenyl)-2-methoxybenzenesulfonamide] | none of these molecules was active | none of these molecules was active
COC(=O)c1ccc(S(=O)(=O)Nc2cc(OC)c(Cl)cc2OC)cc1 [Compound 26, Methyl 4-(N-(4-chloro-2,5-dimethoxyphenyl)sulfamoyl)benzoate] | active | –
COc1cc(NS(=O)(=O)c2ccc(C(N)=O)cc2)c(OC)cc1Cl [Compound 27, 4-(N-(4-chloro-2,5-dimethoxyphenyl)sulfamoyl)benzamide] | lost activity | lost activity
COc1cc(NS(=O)(=O)c2ccc(C(=O)O)cc2)c(OC)cc1Cl [Compound 28, 4-(N-(4-chloro-2,5-dimethoxyphenyl)sulfamoyl)benzoic acid] | lost activity | lost activity
CCOC(=O)c1ccc(S(=O)(=O)Nc2cc(OC)c(Cl)cc2OC)cc1 [Compound 29, Ethyl 4-(N-(4-chloro-2,5-dimethoxyphenyl)sulfamoyl)benzoate] | retained partial activity | retained partial activity
CNC(=O)c1ccc(S(=O)(=O)Nc2cc(OC)c(Cl)cc2OC)cc1 [Compound 30, 4-(N-(4-chloro-2,5-dimethoxyphenyl)sulfamoyl)-N-methylbenzamide] | completely inactive | completely inactive
CCOc1ccc(NS(=O)(=O)c2cc(OC)c(Cl)cc2OC)cc1 [Compound 31, 4-Chloro-N-(4-ethoxyphenyl)-2,5-dimethoxybenzenesulfonamide] | inactivity | inactivity
CCOc1ccc(S(=O)(=O)N(c2cc(OC)c(Cl)cc2OC)C(C)C)cc1 [Compound 40, N-(4-chloro-2,5-dimethoxyphenyl)-4-ethoxy-N-isopropylbenzenesulfonamide] | retaining ISRE activity | eliminated the NF-κB activity
CCOc1ccc(S(=O)(=O)N(CC(C)C)c2cc(OC)c(Cl)cc2OC)cc1 [Compound 41, N-(4-chloro-2,5-dimethoxyphenyl)-4-ethoxy-N-isobutylbenzenesulfonamide] | regained the activity | regained the activity
C#CCN(c1cc(OC)c(Cl)cc1OC)S(=O)(=O)c1ccc(OCC)cc1 [Compound 42, N-(4-chloro-2,5-dimethoxyphenyl)-4-ethoxy-N-(prop-2-yn-1-yl)benzenesulfonamide] | retained activity almost equivalent to that of compound 1 | retained activity almost equivalent to that of compound 1
C#CCCN(c1cc(OC)c(Cl)cc1OC)S(=O)(=O)c1ccc(OCC)cc1 [Compound 43, N-(but-3-yn-1-yl)-N-(4-chloro-2,5-dimethoxyphenyl)-4-ethoxybenzenesulfonamide] | retained activity almost equivalent to that of compound 1 | retained activity almost equivalent to that of compound 1
COc1cc(NS(=O)(=O)c2ccc(OC)c(N=[N+]=[N-])c2)c(OC)cc1Cl [Compound 61, 3-Azido-N-(4-chloro-2,5-dimethoxyphenyl)-4-methoxybenzenesulfonamide] | inactive | –
